Active and inactive are the calls of the source. The rule behind the calls is not given here.

For orientation: GI50 means the concentration giving 50% growth inhibition. For orientation: inhibition means the relative decrease from the control value, in per cent.

In one experiment the test system is MES-SA. The experiment in a line: Selectivity ratio of GI50 for human MES-SA/Dx5 cells to GI50 for human MES-SA cells. Type of experiment: functional. In outline: (§1)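 Parent MES-SA and MES-SA/Dx5 uterine sarcoma cells were grown in RPMI-1640 with 10% FBS. The Dx5 line was kept in 500 nM doxorubicin after stepwise selection from 100 nM in twofold steps, about 2 passages per step. MTT assay used 0.001–100 µM compound for 48–96 h, with 0.1% DMSO and 1 µM phenyl arsine oxide controls. The ratio is the Dx5 GI50 divided by the parent GI50.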

The nature of experiment [1]: Antiproliferative activity against patient-derived paclitaxel-resistant NCI-H2073 cells after 48 to 96 hrs by MTT assay. It is filed as functional. The note with it: Homo sapiens. For orientation: Tetrazolium assays rely on reduction of a dye to a coloured formazan, in cell work by metabolically active cells.
The nature of experiment [2]: Antiproliferative activity against patient-derived paclitaxel-sensitive NCI-H1993 cells after 48 to 96 hrs by MTT assay. Type of experiment: functional. The note with it: Homo sapiens.
A short description of experiment [3]: Antiproliferative activity against human MES-SA/Dx5 cells after 48 to 96 hrs by MTT assay. It is filed as functional. In short, it runs like this:
as §1

Experiment [4] in a line: Antiproliferative activity against drug-resistant human A549 cells up to 100 uM after 48 to 96 hrs by MTT assay relative to control. Type of experiment: functional. In outline:
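A549 cultures in RPMI with 10% heat-inactivated FBS were treated across a concentration range up to 100 µM, with phenyl arsine oxide as the nondiscriminate cytotoxic reference. Growth curves were read by MTT assay. Two independent experiments, each in 4 replicates.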

A short description of experiment [5]: Antiproliferative activity against human MES-SA cells after 48 to 96 hrs by MTT assay. It is filed as functional. In short, it runs like this: as §1
Experiment [6] is described as follows: Antiproliferative activity against drug-resistant human U251 cells after 48 to 96 hrs by MTT assay. Type of experiment: functional. The note with it: U-251. In outline:
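U251 cells were kept in 10% MEM with glutamine, gentamicin and penicillin-streptomycin at 37 °C and 5% CO2. After seeding they were grown 24–72 h and then given compounds at 0.001–100 µM (from 100 or 50 mM DMSO stocks) for 48–96 h. Viability was read by MTT. Vehicle control was 0.1% DMSO; 1 µM phenyl arsine oxide served as positive control. The result is the average 50%-viability-reducing concentration.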

In a further experiment the test system is NCI-H1993. Kind of experiment: Potentiation of paclitaxel-induced cytotoxicity against patient-derived paclitaxel-sensitive NCI-H1993 cells assessed as reduction in cell viability up to 100 uM after 96 hrs by Celltiter-Glo luminescent assay. Type of experiment: functional, cell-based. The note with it: Homo sapiens. In short, it runs like this:
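NCI-H1993 cells were seeded at 4×10^3 per well and grown 24 h. […] Viability was read by CellTiter-Glo luminescence. Predicted additivity was calculated by Bliss independence, Exy = Ex + Ey − ExEy.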
Background: Cellular ATP, detected with luciferase, serves as a proxy for viable cell number.

The nature of experiment [7]: Inhibition of cap/HCV-mediated translation in mouse Krebs2 cell free extract expressing FF/HCV/Ren mRNA reporter transcript assessed as reduction in luciferase production at 50 uM relative to control. It is filed as functional. In outline:
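Krebs-2 translation extracts were programmed with bicistronic FF/HCV/Ren mRNA and incubated with compound at 50 µM or vehicle (0.5% DMSO). Firefly (cap) and Renilla (HCV IRES) luciferase activities were expressed relative to the DMSO control, from 2 independent translation reactions, as mean with error of the mean. Reference inhibitors were 1 µM hippuristanol and 10 µM anisomycin.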

The next experiment is filed under the species Oryctolagus cuniculus. The experiment in a line: Inhibition of cap/HCV-mediated translation in rabbit reticulocyte lysate expressing FF/HCV/Ren mRNA reporter transcript assessed as reduction in luciferase production at 50 uM after 1 hr relative to control. Type of experiment: functional. In outline:
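Rabbit reticulocyte lysate was programmed with bicistronic FF/HCV/Ren mRNA and incubated with compound (50 µM) or 0.5% DMSO vehicle. Firefly and Renilla luciferase activities were expressed relative to the DMSO control. Two independent translation reactions, reported with error of the mean.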

The nature of experiment [8]: Antiproliferative activity against patient-derived TMZ-resistant GBM 031810 cells over-expressing MGMT after 48 to 96 hrs by MTT assay. Type of experiment: functional. The note with it: Homo sapiens.
Experiment [9] is described as follows: Antiproliferative activity against drug-sensitive human Hs683 cells after 48 to 96 hrs by MTT assay. It is filed as functional. The note with it: Hs 683. In short, it runs like this: (§2)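 MTT read-out. T98G and Hs683 cells were grown in DMEM with 10% FBS, glutamine, gentamicin and penicillin-streptomycin at 37 °C and 5% CO2. Compounds came from 100 or 50 mM DMSO stocks and were tested at 0.001–100 µM for 48–96 h. Controls were 0.1% DMSO (negative) and 1 µM phenyl arsine oxide (positive). The value is the mean concentration giving 50% viability loss; replicate number varied.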

The nature of experiment [10]: Antiproliferative activity against human HeLa cells after 48 hrs by MTT assay. Type of experiment: functional. In outline:
(§3)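 HeLa cells were cultured in DMEM + 10% FBS and MCF-7 cells in RPMI + 10% FBS, both at 37 °C under 5% CO2. Compounds were diluted from DMSO stocks and applied for 48 h. Viability was read by MTT relative to DMSO control. The value is the concentration reducing viability by 50%, ±SD from two independent experiments of 4 replicates each.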

Experiment [11] concerns HeLa S3. The experiment in a line: Inhibition of translation in human HeLaS3 assessed as increase in eIF2alpha phosphorylation at 50 uM after 1 hr by Western blot analysis. Type of experiment: functional. In short, it runs like this: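 HeLa S3 cells were exposed to 50 µM compound for 1 h. Extracts were resolved by SDS-PAGE and transferred to PVDF. Western blots were probed for phospho-eIF2α, pan-eIF2α and eEF2.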

The nature of experiment [12]: Antiproliferative activity against patient-derived TMZ-sensitive GBM 090909 cells after 48 to 96 hrs by MTT assay. Type of experiment: functional. The note with it: Homo sapiens. In outline:
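Primary GBM neurosphere cultures came from resected patient tumour. Tissue was minced, dissociated with 100 U/mL collagenase in neurobasal medium for 30 min at 37 °C, filtered through 70 µm, spun at 200 × g for 5 min, and grown in ultra-low attachment wells in neurobasal medium with B27. Compounds were applied at 0.001–100 µM for 48–96 h. MTT gave the average 50%-viability concentration.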

Experiment [13] is described as follows: Antiproliferative activity against drug-resistant human U373 cells after 48 to 96 hrs by MTT assay. Type of experiment: functional, U-373MG ATCC. The note with it: U373 MG. In short, it runs like this:
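Culture was RPMI with 10% heat-inactivated FBS plus glutamine and antibiotics for U373 cells. Compound exposure was 0.001–100 µM for 48–96 h, with 0.1% DMSO and 1 µM phenyl arsine oxide as controls. The MTT assay gave the average concentration cutting viability by 50%; replicate numbers varied.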

The nature of experiment [14]: Antiproliferative activity against drug-resistant human U87 cells after 48 to 96 hrs by MTT assay. The note with it: U-87 MG. It is filed as functional, U-87MG ATCC. In outline:
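U87 cells grown in DMEM with glutamine, gentamicin and penicillin-streptomycin (37 °C, 95% humidity, 5% CO2) were seeded and then treated with 0.001–100 µM compound for 48–96 h. Readout was MTT. Controls were 0.1% DMSO and 1 µM phenyl arsine oxide. The value is the average concentration reducing viability 50%.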

Experiment [15] in a line: Antiproliferative activity against drug-resistant human T98G cells after 48 to 96 hrs by MTT assay. It is filed as functional. In outline: as §2
Experiment [16] is described as follows: Antiproliferative activity against drug-resistant human A549 cells after 48 to 96 hrs by MTT assay. It is filed as functional. In outline: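 A549 cells grown in RPMI with 10% heat-inactivated FBS, 4 mM glutamine and antibiotics at 37 °C under 5% CO2. Compounds came from 100 or 50 mM DMSO stocks and were tested at 0.001–100 µM for 48–96 h. Read-out was MTT. The value is the mean concentration giving 50% viability loss, with varied replicate numbers. Controls were 0.1% DMSO (negative) and 1 µM phenyl arsine oxide (positive).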

The nature of experiment [17]: Antiproliferative activity against human MCF7 cells after 48 hrs by MTT assay. Type of experiment: functional. The note with it: MCF7, 48 h. In outline: as §3
The test system of experiment [18] is HeLa S3. Kind of experiment: Inhibition of translation in human HeLaS3 assessed as induction of dis-aggregation of polysomes at 50 uM after 1 hr by UV-based […] method. Type of experiment: functional. In outline: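 HeLa S3 cells were exposed to 50 µM compound for 1 h, then analysed by polysome profiling against a DMSO-treated control profile.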

Turning to `CC(=O)O[C@H]1C(=O)[C@@]2(C)[C@H]([C@H](OC(=O)c3ccccc3)[C@]3(O)C[C@H](OC(=O)[C@H](O)[C@@H](NC(=O)c4ccccc4)c4ccccc4)C(C)=C1C3(C)C)[C@]1(OC(C)=O)CO[C@@H]1C[C@@H]2O` [PACLITAXEL], in the experiment with MES-SA, the RatioGI50 was greater than 1000. For the same compound, the GI50 in experiment [1] was 2.4 µM; in [2], 0.004 µM; in [3] it was 10 µM; in experiment [5] it was 0.007 µM. Besides, the “inhibition (INH)” value in experiment [4] was 50%.

For the compound `O=C1C=C[C@]23CC[N@](Cc4c2sc2ccccc42)[C@H]3C1`, the GI50 in experiment [6] is 1 µM; in experiment [8] it was 1 µM; in experiment [1], 11 µM; in experiment [9], 3 µM; in experiment [10], 8 µM; in [2], 3 µM. For the same compound, the concentration for 50% growth inhibition (GI50) in experiment [12] came out at 5 µM; in experiment [13] it was 2 µM; in experiment [14], 2 µM; in experiment [3], 7 µM; in experiment [15], 7 µM; in [16], 9 µM. In addition, the GI50 in [5] and in experiment [17] was 5 µM throughout. In the experiment on NCI-H1993, the outcome was Active. For the same compound, the inhibition at 50 µM in experiment [7] was 25%. The inhibition in the experiment listed under Oryctolagus cuniculus came to 25%. The inhibition entry in the experiment with HeLa S3 [11] and in the experiment on HeLa S3 [18] was “Active” in each case.
